GC-B act: GC-B (human) receptor activation; P20594; HEK293-GC-B cells, CNP EC30, cGMP TR-FRET; 0% at EC30 CNP, 100% saturating CNP; activation, % at 10 µM; actives 0.11% (n = 370,000); AID 1920062;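 active = activation at 10 µM reaching about 35% in either raw or pattern-adjusted values, limit read from the data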
Target sequence (P20594 whole entry, looked up): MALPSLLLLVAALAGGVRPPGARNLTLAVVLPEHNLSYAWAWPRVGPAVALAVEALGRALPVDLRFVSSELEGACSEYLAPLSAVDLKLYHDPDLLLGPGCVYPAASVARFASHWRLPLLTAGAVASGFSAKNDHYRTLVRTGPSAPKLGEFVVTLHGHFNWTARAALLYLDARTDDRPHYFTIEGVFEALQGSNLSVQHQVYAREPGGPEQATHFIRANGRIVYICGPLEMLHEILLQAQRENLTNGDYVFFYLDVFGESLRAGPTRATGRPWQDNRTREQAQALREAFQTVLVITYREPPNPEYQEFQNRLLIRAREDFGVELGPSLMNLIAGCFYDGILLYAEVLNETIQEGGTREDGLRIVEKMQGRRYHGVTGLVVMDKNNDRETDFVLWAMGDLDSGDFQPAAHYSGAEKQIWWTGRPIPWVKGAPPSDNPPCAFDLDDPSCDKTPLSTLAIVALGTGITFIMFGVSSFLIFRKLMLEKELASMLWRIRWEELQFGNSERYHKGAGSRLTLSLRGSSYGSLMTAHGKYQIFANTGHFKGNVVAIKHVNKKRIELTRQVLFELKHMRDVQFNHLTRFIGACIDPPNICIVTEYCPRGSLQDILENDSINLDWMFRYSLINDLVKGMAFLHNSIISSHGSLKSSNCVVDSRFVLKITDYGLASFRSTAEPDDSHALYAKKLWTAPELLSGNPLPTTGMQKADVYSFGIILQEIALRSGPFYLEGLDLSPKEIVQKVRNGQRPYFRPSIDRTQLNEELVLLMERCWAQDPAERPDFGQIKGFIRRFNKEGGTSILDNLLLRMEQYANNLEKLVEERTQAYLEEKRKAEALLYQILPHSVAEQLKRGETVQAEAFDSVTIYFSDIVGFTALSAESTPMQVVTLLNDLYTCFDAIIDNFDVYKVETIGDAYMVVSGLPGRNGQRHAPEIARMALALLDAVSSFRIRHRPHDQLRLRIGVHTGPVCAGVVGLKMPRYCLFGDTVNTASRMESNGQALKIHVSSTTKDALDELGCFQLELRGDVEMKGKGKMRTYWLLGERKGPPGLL
GRIN3A LBD mod: modulates the human NR3A ligand-binding domain | NR3A LBD differential scanning fluorimetry, Tm shift; 0% = protein alone, 100% = glycine-bound protein | Tm shift relative to glycine control, % at 25 µM | actives 2.5% (n = 340,000) | AID 1259313;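 active = melting temperature shift of at least 10% of the positive control shift, at one fixed dose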
aDG glyco up: alpha-DG glycosylation activation; Pro5-aDG cells, alpha-DG glycosylation AlphaScreen (IIH6); 0% Pro5, 100% B10-LARGE cell signal; activation, % at 10 µM; actives 0.22% (n = 360,000);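 active = activation of at least 8% versus controls, or a plate z-score of at least 8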;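 also: Pro5 are CHO cells carrying HIG-tagged alpha-DG that lacks glycosylation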
JMJD2C inh: inhibitors of human GASC-1 (JMJD2C) demethylase; Q9H3R0; GST-JMJD2C(1-420) H3K9me3 demethylation, DELFIA europium; inhibition, % at 2.35 µM; actives 0.069% (n = 330,000); AID 2099;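 active = more than half of a compound's replicate wells show inhibition beyond 50%, single wells judged on their own value; inconclusive = some, but no more than half, of replicates pass 50% inhibition; inactive = no replicate passes 50% inhibition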;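 also: signal counts dimethyl H3K9 product captured on neutravidin plate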
Lipid droplet: hepatic lipid droplet formation modulation | actives 0.4% (n = 240,000) | AML12 mouse hepatocytes, oleate lipid droplets, BODIPY imaging | inhibition, % at 6.5 µM;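 active = lipid droplet intensity inhibited by at least 50%, with more than 500 cells counted; inconclusive = wells with under 300 cells, treated as cytotoxic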
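Assay system: AML12 mouse liver cells | Compound dosing: One dose, 6.5 µM compound | Read-out basis: Droplet intensity reduction, % inhibition | Measured by: Fluorescence imaging, 20x objective, two fields per well | Schedule: Overnight treatment with compound plus oleate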
GC-A act: GC-A (human) enzyme activation; P16066; HEK293 GC-A cells, cGMP TR-FRET, EC30 ANP; 0% at EC30 ANP, 100% saturating ANP; activation, % at 10 µM; actives 0.14% (n = 370,000); AID 1671463; in the data active = activation above about 40%
Of the large screens only hits and unclear results are named; the others gave an inactive call. Only some compounds are listed: those with a hit (about 3% of all), similar ones and a draw of the others.

CCC(=O)N1CCN=C1SCc1cccc(C(F)(F)F)c1	none
O=C(/C=C/c1cccs1)Nc1ccc(N2CCOCC2)c(S(=O)(=O)Nc2ccccc2Cl)c1	none
O=C(COC(=O)Cn1nnc(-c2ccccc2)n1)Nc1cc(F)ccc1F	none (no result: Lipid droplet)
COc1cc(C(=O)Nc2ccccc2N2CCOCC2)ccc1OCc1c(C)noc1C	GRIN3A LBD mod 12
COc1ccc(C(=O)Nc2ccc(S(=O)(=O)N3CCCCC3)cc2)cc1	GRIN3A LBD mod 24 (no result: Lipid droplet)
COc1ccc(S(=O)(=O)NCC(c2cccnc2)N2CCN(Cc3ccccc3)CC2)cc1C (stereo not drawn)	none
O=C(O)CSc1cc(NS(=O)(=O)c2cccc([N+](=O)[O-])c2)c2ccccc2c1O	aDG glyco up 2.6
NC(=O)c1ccsc1NC(=O)COC(=O)c1ccccc1F	none (no result: JMJD2C inh, Lipid droplet)
O=c1cc(-c2ccc(O)c(O)c2)oc2cc(O)c([C@@H]3O[C@H](CO)[C@@H](O)[C@H](O)[C@H]3O)c(O)c12	GRIN3A LBD mod 18.5 (no result: Lipid droplet)
O=C(COc1ccccc1[N+](=O)[O-])NCCC1=CCCCC1	GRIN3A LBD mod 11
c1ccc2cc(Cn3ccc4ccc(-c5ccc6cc[nH]c6c5)cc43)ccc2c1	none (no result: GRIN3A LBD mod, aDG glyco up, JMJD2C inh, Lipid droplet)
CC(c1ccccc1)N1CC[C@H]2C=CC[C@@H](C(=O)Nc3ccc(F)c(F)c3)[C@H]2C1=O (stereo partly drawn)	none (no result: GRIN3A LBD mod, aDG glyco up, JMJD2C inh, Lipid droplet)
Cc1ccc(CSc2nnc(-c3ccc(NS(=O)(=O)c4ccccc4)cc3)o2)cc1	GRIN3A LBD mod 16.3
CC(=O)Oc1ccc(/C(C)=N/N2CCN(Cc3ccc(C)cc3)CC2)cc1	none
CN(C)CCNC=C(C(=O)Nc1ccc(Cl)cc1Cl)C(=O)Nc1ccc(Cl)cc1Cl	GRIN3A LBD mod 13
COc1cc2nc(Nc3ccc(C)c(Cl)c3)nc(N)c2cc1OC	GRIN3A LBD mod 28
COc1cccc(/C=N/n2nnnc2N)c1OCC#N	GRIN3A LBD mod 13 (no result: Lipid droplet)
CNC(=S)N1CCc2cc(OC)c(OC)cc2C1COc1ccc(OC)cc1 (stereo not drawn)	none
O=S(=O)(Nc1ncnc2sc3c(c12)CCC3)c1cc(F)ccc1F	none
CCOC(=O)N1CCC(N2C(=O)c3ccc(C(=O)Nc4ccc(OC)cc4)cc3C2=O)CC1	none
O=C(Nc1ccc(Cl)c([N+](=O)[O-])c1)c1ccco1	none
CCn1cnc2cc(NCc3ccc(Br)cc3)ccc21	none (no result: aDG glyco up)
O=C(Nc1ccc(NC(=O)c2cccs2)cc1)c1ccccc1	GRIN3A LBD mod 16
O=S(=O)(Nc1nc2ccccc2nc1Nc1ccc2c(c1)OCCO2)c1cccs1	GRIN3A LBD mod 13.4 (no result: Lipid droplet)
COc1cccc(-c2noc(CCC(=O)N3CCN(c4cc(C)ccc4C)CC3)n2)c1	none (no result: JMJD2C inh, Lipid droplet)
O=C(CCc1ccccc1)NC(NC(=S)Nc1ccc(Cl)cc1)C(Cl)(Cl)Cl (stereo not drawn)	GRIN3A LBD mod 27
CCNC(=O)C1(C)CCCN(Cc2csc(-c3ccccc3)n2)C1 (stereo not drawn)	none (no result: GRIN3A LBD mod, JMJD2C inh, Lipid droplet)
Clc1cccc(N/N=C/c2ccc(N3CCOCC3)s2)c1	GRIN3A LBD mod 19
O=C(/C=C/c1ccc2c(c1)OCCCO2)c1ccc2ccccc2c1O	GRIN3A LBD mod 32
C[C@H](NS(=O)(=O)c1ccc(Cl)cc1)C(=O)OCC(=O)Nc1cc(S(=O)(=O)N2CCOCC2)ccc1Cl	none (no result: JMJD2C inh, Lipid droplet)
COc1ccccc1/C=N/NC(=O)c1ccc(Br)cc1	none
O=C1c2ccccc2C(=O)N1OS(=O)(=O)c1ccc(F)cc1	GC-A act 42
O=C(/C=C/c1ccccc1)NC(NC(=S)Nc1ccc(Cl)cc1)C(Cl)(Cl)Cl (stereo not drawn)	GRIN3A LBD mod 25 (no result: Lipid droplet)
COc1cccc(-c2nnn(CC(=O)N(C3CCCCC3)C3CCS(=O)(=O)C3)n2)c1 (stereo not drawn)	none (no result: GRIN3A LBD mod, JMJD2C inh, Lipid droplet)
O=C(c1ccccc1)c1nn(-c2ccccc2)c(=O)cc1C(F)(F)F	GRIN3A LBD mod 12.2 (no result: Lipid droplet)
CCCNC(=O)Cn1cccc1C(=O)c1ccccc1	none (no result: Lipid droplet)
Cc1ccc(/C=N/NC(=O)c2nnn(-c3nonc3N)c2CSc2ccc(Cl)cc2)o1	GRIN3A LBD mod 21
S=C(Nc1ccccc1I)OC1CCC12CCC(c1ccccc1)CC2 (stereo not drawn)	none (no result: GRIN3A LBD mod, aDG glyco up, JMJD2C inh, Lipid droplet)
S=C(NCc1ccc2[nH]c3c(c2c1)CCCC3)Nc1ccccc1Cl	GRIN3A LBD mod 11
O=C(CN1C(=O)S/C(=C\c2ccc(O)cc2)C1=O)c1ccccc1	GRIN3A LBD mod 10
Nc1cc(N)nc(SCC(=O)NCc2ccc3c(c2)OCO3)n1	none (no result: Lipid droplet)
CC(=O)Nc1ccc(Nc2nc(C)c([N+](=O)[O-])c(Nc3ccccc3)n2)cc1	GC-B act 58, GC-A act 56
COc1ccc(CNC(=O)CCC(=O)Nc2nnc(CC(C)C)s2)cc1	none
CC1=C(C(=O)N(C(C)C)C(C)C)CC(CC(=O)NC2CCCCC2)C(=O)N1Cc1ccc(C(C)(C)C)cc1 (stereo not drawn)	none (no result: GRIN3A LBD mod, JMJD2C inh, Lipid droplet)
CCOCCCNC(=O)C1(O)c2cc(Br)ccc2NC(=O)N1c1ccc(CC)cc1 (stereo not drawn)	GRIN3A LBD mod 17.8 (no result: Lipid droplet)
O=C(N[C@@H]1C[C@@H]2O[C@@H](CO)CC[C@@H]2O[C@@H]1CCc1ccc(-c2ccccc2)cc1)c1cnccn1	none (no result: GRIN3A LBD mod, aDG glyco up, JMJD2C inh, Lipid droplet)
CCOC(=O)Nc1sc(=S)n(C)c1C	Lipid droplet inconclusive
CCCC(=O)Nc1nc2ccc(OC)cc2s1	none
COc1ccc(CCC(=O)Nc2ccc(S(=O)(=O)N3CCOCC3)cc2)cc1	GRIN3A LBD mod 19.6
COc1cc2c(cc1OC)[C@@]1(c3ccccc3)CCCC[C@H]1[C@@H]2NC(=O)C(F)(F)F	none (no result: GRIN3A LBD mod, aDG glyco up, JMJD2C inh, Lipid droplet)
Cc1ccc(NC(=O)CCS(=O)(=O)c2ccccc2)c(C)c1	none (no result: GRIN3A LBD mod, aDG glyco up, JMJD2C inh, Lipid droplet)
COC(=O)C1=C(C)N(Cc2ccc(Br)cc2)C(=S)NC1c1ccc(OC)cc1 (stereo not drawn)	none (no result: GRIN3A LBD mod, aDG glyco up, JMJD2C inh, Lipid droplet)
CN(CC(=O)Nc1ccc(F)cc1)S(=O)(=O)c1ccc2c(c1)c(=O)n(C)c(=O)n2C	GRIN3A LBD mod 10
Cc1[nH]c2ccccc2c1/C=N/NC(=O)c1ccccc1	none
C/C(=N\Nc1ccc([N+](=O)[O-])cc1)c1ccc(O)cc1	GRIN3A LBD mod 23
O=C(CN(Cc1ccccc1)S(=O)(=O)c1ccc(Cl)cc1)NCC1CCCO1 (stereo not drawn)	none
C=CCN1C(=O)c2n[nH]c(C(C)C)c2C1c1ccccc1 (stereo not drawn)	none (no result: GRIN3A LBD mod, aDG glyco up, JMJD2C inh, Lipid droplet)
Nc1nnc(-c2cn(-c3ccccc3)nc2-c2ccc(Cl)cc2)o1	GRIN3A LBD mod 25
CCOC(=O)C1(CC2CCCCO2)CCN(C(=O)Nc2cccc(SC)c2)CC1 (stereo not drawn)	GRIN3A LBD mod 11
